Screening results deposited in PubChem by The Scripps Research Institute Molecular Screening Center.
Shown are actives, neighbours in structure and some others; about 2.9% of the full set was active somewhere.
CHO-K1 Ca antag – nonselective inhibitor or artifact in parental CHO-K1 cells; ATP-induced calcium, Fluo-8 fluorescence; inhibition, % at 3 µM; hit rate 0.6% among 360,000;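 active means inhibition above a per-plate cutoff, the plate's mean sample inhibition plus 3 SD, cut at about 24% in these data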
M1 PAM parental – nonselective calcium activators in parental CHO-K1 cells, primary screen, counter-screen for M1 PAM project, cell-based, Fluo-8 calcium fluorescence, full deck, 1536-well. ATP EC20; 0% at ATP EC20, 100% at ATP max. activation, % at 3 µM. hit rate 0.02% among 360,000. AID 602247, 2012;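 active means activation above the run cutoff, the mean activation of all test compounds plus 3 SD, cut at about 40% in these data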;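 further: peak over basal fluorescence ratio in a 140 s read after ATP addition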
OX1R antag-1 – OX1R (HCRTR1) antagonists, primary screen, fluorescence, CHO/OX1R cells, Fluo-8 calcium, orexin A | Fluo-8 calcium fluorescence | hit rate 0.43% among 330,000 | inhibition, % at 5 µM | AID 434989, 2010 | Orexin/Hypocretin receptor type 1 (Homo sapiens), O43613;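 active means inhibition above its plate's threshold, mean inhibition of all tested compounds on the plate plus 3 SD, cut at about 37% in these data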
Target sequence (O43613 whole entry, looked up): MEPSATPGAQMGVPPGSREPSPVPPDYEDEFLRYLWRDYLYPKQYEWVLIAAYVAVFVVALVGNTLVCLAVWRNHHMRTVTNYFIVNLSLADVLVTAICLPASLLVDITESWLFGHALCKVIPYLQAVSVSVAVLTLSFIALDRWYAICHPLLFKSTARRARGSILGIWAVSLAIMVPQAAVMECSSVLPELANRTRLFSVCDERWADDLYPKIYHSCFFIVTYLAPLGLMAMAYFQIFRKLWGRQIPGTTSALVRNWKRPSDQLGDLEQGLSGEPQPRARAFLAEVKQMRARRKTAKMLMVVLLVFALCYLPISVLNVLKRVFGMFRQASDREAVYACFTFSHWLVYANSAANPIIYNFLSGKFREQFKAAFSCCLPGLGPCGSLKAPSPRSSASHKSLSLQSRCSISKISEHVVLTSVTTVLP
CHO parental Ca – ATP-evoked calcium signal inhibitors, parental CHO, primary screen, counter-screen for OX1R antagonist project, cell-based, fluorescence, Fluo-8 calcium dye. parental CHO-K1, ATP-induced calcium, Fluo-8 fluorescence. inhibition, % at 5.6 µM. hit rate 0.63% among 330,000. AID 463079, 2010;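 active means inhibition above that plate's mean sample inhibition plus 3 SD, cut at about 26% in these data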
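Measured by: calcium-sensitive Fluo-8 fluorescence / Test system: CHO parental line / Controls: ATP-challenged DMSO wells low, unchallenged DMSO wells high / Measure: % inhibition / Compound: single nominal dose of 5.6 µM per compound / Replicates: single well per compound, no replicates / Reagent: ATP as calcium-mobilizing challenge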
M1 ag parental – counter-screen for M1 agonists: effect in parental CHO-K1 cells | Fluo-8 calcium fluorescence; scaled to maximal ATP response, vehicle zero | activation, % at 3 µM | hit rate 0.48% among 360,000 | AID 602248, 2012; in the data active means activation above about 15%;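 further: untransfected CHO-K1 host cells lacking M1 receptor as counterscreen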
OX1R antag-2 – antagonists of human orexin 1 receptor (OX1R) | Orexin/Hypocretin receptor type 1 (Homo sapiens), O43613 | OX1R-expressing cells, FRET antagonist read-out | inhibition, % at 6.6 µM | hit rate 1.8% among 330,000; in the data active means inhibition mostly above about 38%, no sharp cut-off; inactive means mostly below about 40%
Numbers stand for hits; . = inactive; / = no result given.

SMILES	CHO-K1 Ca antag	M1 PAM parental	OX1R antag-1	CHO parental Ca	M1 ag parental	OX1R antag-2
O=C(NCC1CCCO1)C1CCN(C2CCN(C(=O)CC3CCCC3)CC2)CC1 (centres undefined)	27	.	.	.	.	.
O=[N+]([O-])c1ccc2c(c1)C(O)n1nc(-c3ccc(Cl)cc3Cl)nc1S2 (centres undefined)	.	.	.	.	.	.
CCC1Nc2ccccc2-c2nnc(SC)nc2O1 (centres undefined)	.	.	.	.	.	.
CC(C)(C)c1ccc(OCC(=O)N(c2ccccn2)C2CCCCC2)cc1	.	.	.	51.7	.	.
CC(NC(=O)c1ccc([N+](=O)[O-])cc1[N+](=O)[O-])c1ccc(-c2ccccc2)cc1 (centres undefined)	.	.	.	.	.	.
COc1ccc(-c2csc(NC(=O)c3c(C)noc3C)n2)cc1OC	.	.	/	/	.	/
COc1ccc(/C=N/NC(=O)c2sc3nc(C)cc(C)c3c2N)cc1	.	.	.	.	.	.
CC(=O)Nc1ccc(NC(=O)C(C)OC(=O)c2ccc(S(=O)(=O)N3CCCCCC3)cc2)cc1 (centres undefined)	.	.	.	.	.	.
CCn1c(=O)c(C(=O)NNC(=O)c2ccccc2)c(O)c2ccccc21	.	.	.	.	19.1	.
CCOC(=O)c1sc(N)c(C#N)c1CSc1nc2ccc(OCC)cc2[nH]1	.	.	.	.	.	47
COc1ccc(N2CCOCC2)c(NC(=O)c2ccc3c(c2)OCO3)c1	.	.	.	.	.	.
COCCNc1nnc(SCC(=O)NNC(=O)c2ccc([N+](=O)[O-])cc2)s1	.	.	.	.	.	59
Cc1ccc(NC(=O)c2ccc(S(=O)(=O)NCc3cccnc3)cc2)cc1C	.	.	.	.	.	.
COC(=O)c1cccc(NC(=S)Nc2ccc(Cl)c(Cl)c2)c1	25.7	.	.	.	.	.
COc1cc(C(=O)NCCOc2cc(C)ccc2C(C)C)cc(OC)c1OC	.	.	.	.	15.8	.
Cc1ccc(OCCn2cncn2)c([N+](=O)[O-])c1	.	.	.	.	19	.
O=C(NCCn1cc(SCc2ccc(F)cc2)c2ccccc21)c1c(F)cccc1F	.	.	.	42	.	.
CCOC(=O)Cn1c(=O)oc2cc(S(=O)(=O)Nc3ccc(F)cc3)ccc21	.	.	.	23	.	.
O=C(COC(=O)c1ccc(NS(=O)(=O)c2ccc3c(c2)OCCO3)cc1)NC1CCS(=O)(=O)C1 (centres undefined)	25.1	.	.	.	.	.
Cn1c(=O)[nH]c2c(nc(-c3ccc(Cl)cc3)n2C)c1=O	29	.	.	.	.	.
COc1ccc(OCCSc2nc3ccccc3n2CCC(=O)O)cc1	.	.	.	.	.	54.5
Cc1ccc(-n2[nH]c(C)c(C=Nc3ccc(Br)cn3)c2=O)cc1	.	.	.	.	.	.
CCc1c(C2(O)CCCCC2)[nH]c2ccc(C(F)(F)F)cc12	.	.	.	40.1	.	58.6
O=C(NCc1ccc(F)cc1)c1cc(-c2ccco2)on1	.	.	.	32	.	.
C/C(CC(=O)Nc1cccc(C(F)(F)F)c1)=N\NC(=O)C1CCCCC1	.	.	.	.	.	.
SMILES	CHO-K1 Ca antag	M1 PAM parental	OX1R antag-1	CHO parental Ca	M1 ag parental	OX1R antag-2
C=CC[C@@H](Cc1ccc(F)cc1)C(=O)OC[C@@H]1CCCN1C(=O)[C@H](CC=C)CC(=O)N[C@H](CO)Cc1ccccc1	.	.	101	.	.	64
CCn1c(SCc2nc(-c3ccccc3)no2)nc2ccccc21	.	.	.	.	.	53.9
COc1ccccc1OCCSc1nc2ccccc2n1CCC(=O)O	.	.	.	.	.	66.6
FC(F)(F)c1nc(-c2ccncc2)ncc1-c1nnnn1-c1ccccc1	.	.	.	.	.	.
COc1ccc(CCNC(=O)c2ccc(CS(=O)(=O)Cc3ccc(C)cc3)o2)cc1OC	.	.	/	/	15.2	/
C=CCN1C(=O)S/C(=C/c2ccc(Sc3nc4ccccc4[nH]3)o2)C1=O	26	.	47	.	.	.
COc1ccc(N2CCN(C(CNC(=O)C(C)C)c3ccc4c(c3)OCO4)CC2)cc1 (centres undefined)	.	.	.	.	.	.
CCCCCc1nnc(NC(=O)c2cccc(S(=O)(=O)N3CCOCC3)c2)s1	.	.	.	.	.	.
N#CCC(=O)N/N=C/c1cc([N+](=O)[O-])ccc1N1CCCC1	.	.	.	.	.	.
O=C(Nc1ccccc1SC(=O)c1ccccc1)c1ccccc1	.	.	/	/	.	/
Cc1ccc(OCCCCn2ccnc2)c([N+](=O)[O-])c1	.	.	.	.	.	.
COc1cc(/C=C2\SC(=S)N(NS(=O)(=O)c3ccc(C)cc3)C2=O)ccc1O	.	.	.	.	24	.
CCC(=O)/C=C1/Sc2ccccc2N1CC	.	.	.	.	.	.
Cc1c(Cl)cccc1-c1ccc(CNCc2ccccn2)o1	.	.	.	.	.	.
CC1CC(OC(=O)CN2CCCCC2)CC(C)(C)C1 (centres undefined)	/	/	.	.	/	.
O=C(Nc1ccccc1F)C1CCCN1S(=O)(=O)c1cccc2nsnc12 (centres undefined)	58.2	.	.	.	.	68.2
Nc1cc2c3c(cccc3c1)C(=O)N(CCN1CCCC1)C2=O	.	.	.	.	.	43
CCN(CC)c1ccc2nc3ccc(N)cc3[n+](-c3ccccc3)c2c1	.	.	/	/	.	/
CCOC(=O)C1CCCN(C(=O)c2cccc(NC(=O)C(CC)CC)c2)C1 (centres undefined)	24.0	.	.	.	.	.
O=[N+]([O-])c1cc(-c2ccccc2)cc([N+](=O)[O-])c1O	.	.	/	/	.	/
Nc1nc(-c2ccccc2)ns1	.	.	/	/	.	/
CCC(=O)N(Cc1cc(=O)[nH]c2ccccc12)c1ccccc1C	55	.	.	.	.	.
Cc1c(NC(=O)CN2C(=O)C3C4C=CC(C4)C3C2=O)c(=O)n(-c2ccccc2)n1C (centres undefined)	.	.	.	.	.	.
COc1ccccc1OCC(=O)Nc1ccc(CSc2ccccc2)cc1C	.	.	.	30	.	.
Cc1ccc(S(=O)(=O)N(C)c2ccc(C(=O)Nc3cccnc3)cc2)cc1	.	.	.	.	.	.
Clc1cccc(-c2nc(NCc3cccnc3)c3ccccc3n2)c1	.	.	.	.	.	64.3
Cc1ccc(Oc2c(C=O)c3ccccc3n2C)cc1	.	.	.	.	.	.
COc1cccc(/C=N/NC(=O)c2cc3c(OC)c(OC)ccc3[nH]2)c1OC	.	.	/	/	.	/
CCOC(=O)CSc1ccc2nnc(-c3ccccc3)n2n1	26	.	.	.	.	.
